Reference: ChEMBL document CHEMBL4261538, “Synthesis and molecular docking studies of xanthone attached amino acids as potential antimicrobial and anti-inflammatory agents” (Medchemcomm, 2017)
≈ marks a conversion by molar mass, not a printed value. Calls of active or inactive are those of the source. The calls are words filed in the database; no cut-off is given here.

Assays:
Bacillus subtilis [1] = assay: Antibacterial activity against Bacillus subtilis at 25 ug/ml incubated for 24 hrs by agar well diffusion method; type: functional
In short: (§1)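 Bacteria grown in nutrient broth at 37 °C for 24 h, then subcultured at room temperature. Compounds dissolved in DMSO at 5 mg mL⁻¹ and 5–20 µL added to 6 mm wells, giving 25, 50, 75, 100 µg per well. Gentamicin was the positive control and DMSO the negative control. Plates held at 37 °C for 24 h, then inhibition zone diameter (mm) measured. Values are means of three determinations.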

Staphylococcus aureus [2] = assay: Antibacterial activity against Staphylococcus aureus at 75 ug/ml incubated for 24 hrs by agar well diffusion method; type: functional; conditions: for zone of inhibition at 75 µg/mL: read-out: DIZ; in short: as §1
Staphylococcus aureus [3] = assay: Antibacterial activity against Staphylococcus aureus at 25 ug/ml incubated for 24 hrs by agar well diffusion method; type: functional; conditions: for zone of inhibition at 25 µg/mL: read-out: DIZ; in short: as §1
Bacillus subtilis [4] = assay: Antibacterial activity against Bacillus subtilis incubated for 24 hrs by microdilution method; type: functional
Staphylococcus aureus [5] = assay: Antibacterial activity against Staphylococcus aureus at 50 ug/ml incubated for 24 hrs by agar well diffusion method; type: functional; conditions: for zone of inhibition at 50 µg/mL: read-out: DIZ; in short: as §1
Escherichia coli [6] = assay: Antibacterial activity against Escherichia coli incubated for 24 hrs by microdilution method; type: functional
Klebsiella pneumoniae [7] = assay: Antibacterial activity against Klebsiella pneumoniae at 100 ug/ml incubated for 24 hrs by agar well diffusion method; type: functional; in short: as §1
Escherichia coli [8] = assay: Antibacterial activity against Escherichia coli at 50 ug/ml incubated for 24 hrs by agar well diffusion method; type: functional; conditions: for zone of inhibition at 50 µg/mL: read-out: DIZ; in short: as §1
Klebsiella pneumoniae [9] = assay: Antibacterial activity against Klebsiella pneumoniae at 25 ug/ml incubated for 24 hrs by agar well diffusion method; type: functional; in short: as §1
Staphylococcus aureus [10] = assay: Antibacterial activity against Staphylococcus aureus at 100 ug/ml incubated for 24 hrs by agar well diffusion method; type: functional; conditions: for zone of inhibition at 100 µg/mL: read-out: DIZ; in short: as §1
Klebsiella pneumoniae [11] = assay: Antibacterial activity against Klebsiella pneumoniae at 75 ug/ml incubated for 24 hrs by agar well diffusion method; type: functional; in short: as §1
Escherichia coli [12] = assay: Antibacterial activity against Escherichia coli at 100 ug/ml incubated for 24 hrs by agar well diffusion method; type: functional; conditions: for zone of inhibition at 100 µg/mL: read-out: DIZ; in short: as §1
Bacillus subtilis [13] = assay: Antibacterial activity against Bacillus subtilis at 100 ug/ml incubated for 24 hrs by agar well diffusion method; type: functional; conditions: for zone of inhibition at 100 µg/mL: read-out: DIZ; in short: as §1
Staphylococcus aureus [14] = assay: Antibacterial activity against Staphylococcus aureus incubated for 24 hrs by microdilution method; type: functional
Klebsiella pneumoniae [15] = assay: Antibacterial activity against Klebsiella pneumoniae at 50 ug/ml incubated for 24 hrs by agar well diffusion method; type: functional; in short: as §1
Klebsiella pneumoniae [16] = assay: Antibacterial activity against Klebsiella pneumoniae incubated for 24 hrs by microdilution method; type: functional
Escherichia coli [17] = assay: Antibacterial activity against Escherichia coli at 75 ug/ml incubated for 24 hrs by agar well diffusion method; type: functional; conditions: for zone of inhibition at 75 µg/mL: read-out: DIZ; in short: as §1
Bacillus subtilis [18] = assay: Antibacterial activity against Bacillus subtilis at 75 ug/ml incubated for 24 hrs by agar well diffusion method; type: functional; conditions: for zone of inhibition at 75 µg/mL: read-out: DIZ; in short: as §1
Bacillus subtilis [19] = assay: Antibacterial activity against Bacillus subtilis at 50 ug/ml incubated for 24 hrs by agar well diffusion method; type: functional; in short: as §1
Escherichia coli [20] = assay: Antibacterial activity against Escherichia coli at 25 ug/ml incubated for 24 hrs by agar well diffusion method; type: functional; conditions: for zone of inhibition at 25 µg/mL: read-out: DIZ; in short: as §1
Aspergillus niger [21] = assay: Antifungal activity against Aspergillus niger at 100 ug/ml incubated for 48 hrs by agar well diffusion method; type: functional; conditions: read-out: DIZ
In short: (§2)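 Compounds dissolved in DMSO at 5 mg mL⁻¹ and 5–20 µL added to 6 mm wells, giving 25, 50, 75, 100 µg per well. Bavistin was the positive control and DMSO the negative control. Plates incubated at 28 °C for 48 h, then inhibition zone diameter (mm) measured. Values are means of three determinations.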

Candida albicans [22] = assay: Antifungal activity against Candida albicans at 100 ug/ml incubated for 48 hrs by agar well diffusion method; type: functional; conditions: read-out: DIZ; in short: as §2
Aspergillus niger [23] = assay: Antifungal activity against Aspergillus niger at 50 ug/ml incubated for 48 hrs by agar well diffusion method; type: functional; conditions: read-out: DIZ; in short: as §2
Candida albicans [24] = assay: Antifungal activity against Candida albicans at 50 ug/ml incubated for 48 hrs by agar well diffusion method; type: functional; in short: as §2
Aspergillus niger [25] = assay: Antifungal activity against Aspergillus niger at 75 ug/ml incubated for 48 hrs by agar well diffusion method; type: functional; conditions: read-out: DIZ; in short: as §2
Candida albicans [26] = assay: Antifungal activity against Candida albicans at 75 ug/ml incubated for 48 hrs by agar well diffusion method; type: functional; conditions: read-out: DIZ; in short: as §2
Fusarium oxysporum [27] = assay: Antifungal activity against Fusarium oxysporum at 50 ug/ml incubated for 48 hrs by agar well diffusion method; type: functional; in short: as §2
Erythrocyte = assay: Anti-inflammatory activity in human RBC assessed as inhibition of hypotonic solution-induced hemolysis after 10 mins by spectrophotometric method; type: functional, cell-based
In short: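 Human blood (heparinized) washed with 0.9% saline, packed cells made into a 40% v/v stock in isotonic phosphate buffer (154 mM NaCl, 10 mM sodium phosphate, pH 7.4). Stock RBC mixed with hypotonic buffer (50 mM NaCl, 10 mM phosphate, pH 7.4) plus sample at 20–100 µg mL⁻¹.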

Fusarium oxysporum [28] = assay: Antifungal activity against Fusarium oxysporum at 25 ug/ml incubated for 48 hrs by agar well diffusion method; type: functional; in short: as §2
Candida albicans [29] = assay: Antifungal activity against Candida albicans at 25 ug/ml incubated for 48 hrs by agar well diffusion method; type: functional; in short: as §2
Fusarium oxysporum [30] = assay: Antifungal activity against Fusarium oxysporum at 100 ug/ml incubated for 48 hrs by agar well diffusion method; type: functional; in short: as §2
Aspergillus niger [31] = assay: Antifungal activity against Aspergillus niger at 25 ug/ml incubated for 48 hrs by agar well diffusion method; type: functional; conditions: read-out: DIZ; in short: as §2
Fusarium oxysporum [32] = assay: Antifungal activity against Fusarium oxysporum at 75 ug/ml incubated for 48 hrs by agar well diffusion method; type: functional; in short: as §2

Molecule: GENTAMICIN
- inhibition zone (IZ) (Bacillus subtilis [1]): 21 mm
- inhibition zone (IZ) (Staphylococcus aureus [2]): 29 mm
- inhibition zone (IZ) (Staphylococcus aureus [3]): 17 mm
- MIC (Bacillus subtilis [4]): 28 µg/mL
- inhibition zone (IZ) (Staphylococcus aureus [5]): 21 mm
- MIC (Escherichia coli [6]): 26 µg/mL
- inhibition zone (IZ) (Klebsiella pneumoniae [7]): 34 mm
- inhibition zone (IZ) (Escherichia coli [8]): 24 mm
- inhibition zone (IZ) (Klebsiella pneumoniae [9]): 19 mm
- inhibition zone (IZ) (Staphylococcus aureus [10]): 32 mm
- inhibition zone (IZ) (Klebsiella pneumoniae [11]): 29 mm
- inhibition zone (IZ) (Escherichia coli [12]): 33 mm
- inhibition zone (IZ) (Bacillus subtilis [13]): 33 mm
- MIC (Staphylococcus aureus [14]): 26 µg/mL
- inhibition zone (IZ) (Klebsiella pneumoniae [15]): 24 mm
- MIC (Klebsiella pneumoniae [16]): 26 µg/mL
- inhibition zone (IZ) (Escherichia coli [17]): 29 mm
- inhibition zone (IZ) (Bacillus subtilis [18]): 28 mm
- inhibition zone (IZ) (Bacillus subtilis [19]): 24 mm
- inhibition zone (IZ) (Escherichia coli [20]): 18 mm

Molecule: O=c1c2ccccc2oc2cc(O)ccc12
- diameter of the inhibition zone (DIZ) (Bacillus subtilis [1]): inactive
- zone of inhibition at 75 µg/mL (Staphylococcus aureus [2]): 11 mm
- zone of inhibition at 100 µg/mL (Aspergillus niger [21]): 11 mm
- zone of inhibition at 25 µg/mL (Staphylococcus aureus [3]): 4 mm
- zone of inhibition at 100 µg/mL (Candida albicans [22]): 10 mm
- zone of inhibition at 50 µg/mL (Aspergillus niger [23]): 7 mm
- zone of inhibition at 50 µg/mL (Staphylococcus aureus [5]): 7 mm
- diameter of the inhibition zone (DIZ) (Candida albicans [24]): inactive
- zone of inhibition at 75 µg/mL (Aspergillus niger [25]): 9 mm
- diameter of the inhibition zone (DIZ) (Klebsiella pneumoniae [7]): inactive
- zone of inhibition at 50 µg/mL (Escherichia coli [8]): 7 mm
- diameter of the inhibition zone (DIZ) (Klebsiella pneumoniae [9]): inactive
- zone of inhibition at 75 µg/mL (Candida albicans [26]): 6 mm
- zone of inhibition at 100 µg/mL (Staphylococcus aureus [10]): 14 mm
- diameter of the inhibition zone (DIZ) (Fusarium oxysporum [27]): inactive
- diameter of the inhibition zone (DIZ) (Klebsiella pneumoniae [11]): inactive
- IC50 (Erythrocyte): 90 µg/mL (≈ 424 µM)
- zone of inhibition at 100 µg/mL (Escherichia coli [12]): 13 mm
- zone of inhibition at 100 µg/mL (Bacillus subtilis [13]): 10 mm
- diameter of the inhibition zone (DIZ) (Klebsiella pneumoniae [15]): inactive
- diameter of the inhibition zone (DIZ) (Fusarium oxysporum [28]): inactive
- diameter of the inhibition zone (DIZ) (Candida albicans [29]): inactive
- zone of inhibition at 100 µg/mL (Fusarium oxysporum [30]; read-out: DIZ): 9 mm
- zone of inhibition at 75 µg/mL (Escherichia coli [17]): 11 mm
- zone of inhibition at 25 µg/mL (Aspergillus niger [31]): 4 mm
- zone of inhibition at 75 µg/mL (Bacillus subtilis [18]): 6 mm
- diameter of the inhibition zone (DIZ) (Bacillus subtilis [19]): inactive
- zone of inhibition at 75 µg/mL (Fusarium oxysporum [32]; read-out: DIZ): 5 mm
- zone of inhibition at 25 µg/mL (Escherichia coli [20]): 3 mm

Molecule: CC[C@H](C)[C@H](NC(=O)OC(C)(C)C)C(=O)Oc1ccc2c(=O)c3ccccc3oc2c1
- zone of inhibition at 25 µg/mL (Bacillus subtilis [1]; read-out: DIZ): 7 mm
- zone of inhibition at 75 µg/mL (Staphylococcus aureus [2]): 15 mm
- zone of inhibition at 100 µg/mL (Aspergillus niger [21]): 20 mm
- zone of inhibition at 25 µg/mL (Staphylococcus aureus [3]): 4 mm
- zone of inhibition at 100 µg/mL (Candida albicans [22]): 22 mm
- zone of inhibition at 50 µg/mL (Aspergillus niger [23]): 12 mm
- zone of inhibition at 50 µg/mL (Staphylococcus aureus [5]): 10 mm
- zone of inhibition at 50 µg/mL (Candida albicans [24]; read-out: DIZ): 13 mm
- zone of inhibition at 75 µg/mL (Aspergillus niger [25]): 16 mm
- zone of inhibition at 100 µg/mL (Klebsiella pneumoniae [7]; read-out: DIZ): 25 mm
- zone of inhibition at 50 µg/mL (Escherichia coli [8]): 12 mm
- zone of inhibition at 25 µg/mL (Klebsiella pneumoniae [9]; read-out: DIZ): 7 mm
- zone of inhibition at 75 µg/mL (Candida albicans [26]): 17 mm
- zone of inhibition at 100 µg/mL (Staphylococcus aureus [10]): 19 mm
- diameter of the inhibition zone (DIZ) (Fusarium oxysporum [27]): inactive
- zone of inhibition at 75 µg/mL (Klebsiella pneumoniae [11]; read-out: DIZ): 20 mm
- IC50 (Erythrocyte): 60 µg/mL (≈ 141 µM)
- zone of inhibition at 100 µg/mL (Escherichia coli [12]): 22 mm
- zone of inhibition at 100 µg/mL (Bacillus subtilis [13]): 19 mm
- zone of inhibition at 50 µg/mL (Klebsiella pneumoniae [15]; read-out: DIZ): 14 mm
- diameter of the inhibition zone (DIZ) (Fusarium oxysporum [28]): inactive
- zone of inhibition at 25 µg/mL (Candida albicans [29]; read-out: DIZ): 9 mm
- diameter of the inhibition zone (DIZ) (Fusarium oxysporum [30]): inactive
- zone of inhibition at 75 µg/mL (Escherichia coli [17]): 19 mm
- zone of inhibition at 25 µg/mL (Aspergillus niger [31]): 8 mm
- zone of inhibition at 75 µg/mL (Bacillus subtilis [18]): 14 mm
- zone of inhibition at 50 µg/mL (Bacillus subtilis [19]; read-out: DIZ): 11 mm
- diameter of the inhibition zone (DIZ) (Fusarium oxysporum [32]): inactive
- zone of inhibition at 25 µg/mL (Escherichia coli [20]): 8 mm
